RGS7-Gao: regulators of human RGS7-Galphao interaction. Multiplexed bead flow cytometry, RGS7-Galphao binding; actives lie on both sides. binding response (% of control), % at 10 µM. actives 0.35% (n = 220,000); in the data active = binding response below about 49% or above about 150%; inconclusive = no clear call, values can overlap the other calls; inactive = in between;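 also: fluorescent Galphao held in activated GDP-AlF4 state binding bead-coupled RGS7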
Target sequence (P09471 whole entry, looked up): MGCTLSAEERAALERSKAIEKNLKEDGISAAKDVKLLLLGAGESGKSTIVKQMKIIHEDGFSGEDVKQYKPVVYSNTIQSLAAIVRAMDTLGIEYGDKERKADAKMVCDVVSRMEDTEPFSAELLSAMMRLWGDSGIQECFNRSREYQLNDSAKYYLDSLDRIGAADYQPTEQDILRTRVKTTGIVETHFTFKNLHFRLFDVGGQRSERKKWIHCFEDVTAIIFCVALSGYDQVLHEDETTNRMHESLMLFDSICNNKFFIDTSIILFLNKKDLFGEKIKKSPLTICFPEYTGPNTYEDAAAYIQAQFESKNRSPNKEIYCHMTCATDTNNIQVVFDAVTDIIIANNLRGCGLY
RGS4-Gao reg: human RGS4-Galphao interaction regulation | P09471 | Multiplexed bead flow cytometry, RGS4-Galphao binding; actives lie on both sides | binding response (% of control), % at 10 µM | actives 0.33% (n = 220,000) | AID 1415; in the data active = binding response below about 49% or above about 150%; inactive = in between;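 also: fluorescent Galphao activated with aluminum fluoride binding bead-coupled RGS4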
RGS16-Gao HTS: RGS16-Galphao interaction regulator (human); O15492+P09471; bead-based flow cytometry RGS16-Galphao binding, fluorescence; actives lie on both sides; binding response (% of control), % at 10 µM; actives 0.38% (n = 220,000); AID 1441;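 also: Galphao activated by GDP with aluminum fluoride before binding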
RGS8-Gao reg: modulates binding of RGS8 to human Galphao. actives 0.34% (n = 220,000). P09471. multiplexed bead flow cytometry; actives lie on both sides. response (percent of control binding), % at 10 µM; in the data active = response below about 60% or above about 140%; inactive = in between;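 also: Galphao activated as the GDP aluminium fluoride complex binding bead-coupled RGS8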
Biofilm kill mix: mixtures killing C. albicans biofilm; AID 1242; actives 0.02% (n = 120,000); inhibition, % at 7.6 µM; C. albicans biofilm persisters + clotrimazole, fluorescence viability; primary screen in compound mixtures of four per well;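 also: compounds exposed to preformed 24 h biofilms for 48 h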
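Probe or stimulus – Clotrimazole 50 µg/mL co-treatment · System – C. albicans biofilms · Schedule – 24 h biofilm formation, then 48 h compound exposure, 37 °C · Evaluation – percent inhibition of biofilm viability · Technique – 2-h Alamar Blue fluorescence, 535/590 nm excitation/emission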
RGS4-Gao HTS: RGS4-Galphao interaction regulator (human); shares compounds with RGS16-Gao HTS; multiplexed bead flow cytometry, RGS–Galpha-o binding; RGS4–Galpha-o binding response, % at 10 µM; actives 99% (n = 1,600);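 also: fluorescently labeled Galpha-o bound to GDP with aluminium fluoride binding biotinylated RGS beads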
Target sequence (P09471 whole entry, looked up): as above
Target sequence (P49798 whole entry, looked up): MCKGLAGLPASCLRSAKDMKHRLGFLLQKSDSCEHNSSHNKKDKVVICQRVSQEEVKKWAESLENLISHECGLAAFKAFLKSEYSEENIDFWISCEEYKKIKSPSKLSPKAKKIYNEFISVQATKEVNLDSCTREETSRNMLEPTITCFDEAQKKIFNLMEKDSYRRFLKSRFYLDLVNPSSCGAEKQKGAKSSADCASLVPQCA
Avidin counter: interferes with biotinylated probe binding to avidin beads | shares compounds with RGS16-Gao HTS | streptavidin beads, fluorescein-biotin binding, flow cytometry | inhibition, % at 10 µM | 1,700 tested, under 10 active;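 active = inhibition above 50%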;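 also: median green fluorescence of gated singlet beads compared with DMSO control wells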
RGS8-Gao confirm: confirmation of regulators of human RGS8-Galphao interaction | binding response (% of control), % at 10 µM | shares compounds with RGS16-Gao HTS | bead-based flow cytometry RGS8-Galphao binding, fluorescence; actives lie on both sides | actives 3% (n = 1,700); in the data active = binding response below about 72% or above about 130%; inactive = in between;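 also: Galphao activated as GDP AlF4 complex before binding bead RGS8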
RGS7-Gao single: RGS7-Galphao interaction regulation, single point confirmation. AID 1837. shares compounds with RGS16-Gao HTS. bead-based flow cytometry RGS7-Galphao binding; actives lie on both sides. actives 7.8% (n = 1,700). response (percent of control binding), % at 10 µM; in the data active = response below about 75% or above about 130%; inactive = in between;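 also: fluorescent Galphao activated with GDP and aluminum fluoride binding bead-coupled RGS7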
RGS16-Gao conf: RGS16-Galphao interaction regulation, single point confirmation; bead-based flow cytometry, RGS16-Galphao binding; actives lie on both sides; response (% of control binding), % at 10 µM; shares compounds with RGS16-Gao HTS; actives 4% (n = 1,700); in the data active = response below about 74% or above about 130%; inactive = in between;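 also: Galphao activated as the GDP aluminium fluoride complex binding bead-coupled RGS16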
RGS4-Gao confirm: confirmation of regulators of human RGS4-Galphao interaction; shares compounds with RGS16-Gao HTS; RGS4-Galphao binding, multiplexed bead flow cytometry; actives lie on both sides; binding response (% of control), % at 10 µM; actives 4% (n = 1,700); AID 1840; in the data active = binding response below about 74% or above about 130%; inactive = in between
RGS19-Gao single: confirmation of regulators of human RGS19-Galphao interaction; shares compounds with RGS16-Gao HTS; bead-based flow cytometry RGS19-Galphao binding; actives lie on both sides; response (percent of control binding), % at 10 µM; actives 5% (n = 1,700); AID 1841; in the data active = response below about 50% or above about 160%; inactive = in between
Numbers stand for hits; i = inactive; ? = inconclusive; nt = no result shown; [ ] = dose if it differs, or a comment. Sampled rows, rich in hits. Any-hit rate of the full collection: about 0.74%. Unless noted, no rule for the calls is given here.

SMILES	RGS7-Gao	RGS4-Gao reg	RGS16-Gao HTS	RGS8-Gao reg	Biofilm kill mix	RGS4-Gao HTS	Avidin counter	RGS8-Gao confirm	RGS7-Gao single	RGS16-Gao conf	RGS4-Gao confirm	RGS19-Gao single
C=CCc1c(C)nc(N)[nH]c1=O	i	i	i	i	i	nt	nt	nt	nt	nt	nt	nt
CC(=O)N/N=C(\C)c1cccc(NC(=O)c2cccs2)c1	-112.2	-635.8	i	33.8	i	nt	i	i	i	i	i	i
Cn1nc(C(F)(F)F)c(-c2ccccc2)c1NC(=O)c1ccco1	?	i	i	i	i	nt	nt	nt	nt	nt	nt	nt
COc1ccc([N+](=O)[O-])cc1NC(=O)Cc1ccc(C)cc1	i	i	-0.2	i	i	84	i	i	i	i	i	i
CCN1/C(=C/C=C/C=C/c2sc3ccccc3[n+]2CC)Sc2ccccc21	i	31.0	i	i	i	nt	i	63.5	i	58.3	-8.0	nt
O=C1CS/C(=N/N=C/c2c[nH]c3ccccc23)N1	?	155[activator]	176[activator]	i	i	nt	i	i	i	i	i	i
Cc1ccc(C)n1-c1cccc(N)c1	i	49	i	i	nt	nt	i	i	i	i	i	i
Cc1ccc(C(=O)NCC(=O)OC(C)C(=O)Nc2ccc(N3CCOCC3)cc2)s1 (stereo unspecified)	?	i	i	i	i	nt	nt	nt	nt	nt	nt	nt
CC(C)(C)NC(=O)NC(=O)COC(=O)c1cccc(S(=O)(=O)N2CCCCC2)c1	i	i	i	i	i	nt	nt	nt	nt	nt	nt	nt
COC(=O)c1ccc(Oc2nc(C(N)=O)cc(-c3ccccc3)n2)cc1	i	i	i	i	nt	nt	nt	nt	nt	nt	nt	nt
CC1CCCN(C(=O)COc2ccc(Nc3ccccc3)cc2)C1 (stereo unspecified)	?	i	i	i	i	nt	nt	nt	nt	nt	nt	nt
CCN(CC)CCN1C(=O)C(=O)/C(=C(/O)c2c(C)[nH]c(C(=O)OC)c2C)C1c1cccs1 (stereo unspecified)	i	i	i	i	nt	nt	nt	nt	nt	nt	nt	nt
CC(CNCC1CCCO1)COc1ccccc1 (stereo unspecified)	i	i	i	i	nt	nt	nt	nt	nt	nt	nt	nt
CCSc1nnc(NC(=O)C(C)(C(F)(F)F)C(F)(F)F)s1	i	i	288[activator]	i	nt	112	i	i	i	i	i	i
Cn1c(SCC(=O)N2CCCC2=O)nc2ccccc21	?	19	9.5	13	i	nt	i	i	i	i	i	i
CCN(CC)CCN1C(=O)C(=O)/C(=C(/O)c2c(C)[nH]c(C(=O)OC)c2C)C1c1ccccc1OC (stereo unspecified)	158.8[activator]	176.1[activator]	i	145.2[activator]	nt	nt	i	i	i	i	i	i
O=C(CNC(=O)c1ccc(Cl)cc1Cl)Nc1ccc(F)cc1	?	i	i	i	i	nt	nt	nt	nt	nt	nt	nt
CCc1nc(C)ccc1OC(=O)C12CC3CC(CC(C3)C1)C2	i	i	i	i	i	nt	nt	nt	nt	nt	nt	nt
C[C@@H]1CC=C[C@H]2[C@H]1C(=O)N(Cc1ccccc1)[C@H]2c1cccc([N+](=O)[O-])c1	?	i	i	i	i	nt	nt	nt	nt	nt	nt	nt
c1ccc(-c2ccccc2OCCCN2CCOCC2)cc1	i	i	i	i	i	nt	nt	nt	nt	nt	nt	nt
COc1nc(-c2ccccc2)cc(-c2ccccc2)n1	207[activator]	i	i	i	nt	133	i	i	i	i	i	i
CC(=O)NCC(=O)OCC(=O)c1ccc(Br)cc1	i	i	i	i	i	nt	nt	nt	nt	nt	nt	nt
CC1=C(C(=O)Nc2ccc(C)cc2)C(c2cccs2)NC(=S)N1 (stereo unspecified)	46.1	i	i	i	i	53.6	i	i	i	i	i	i
Cc1ccc(CN(c2ccc(C(=O)Nc3cccnc3)cc2)S(C)(=O)=O)cc1	16	-2.8	4.8	32	nt	nt	i	i	i	i	i	i
CCOC(=O)c1c(NC(=O)Cn2cnc([N+](=O)[O-])n2)sc2c1CCCC2	i	i	i	i	i	nt	nt	nt	nt	nt	nt	nt
SMILES	RGS7-Gao	RGS4-Gao reg	RGS16-Gao HTS	RGS8-Gao reg	Biofilm kill mix	RGS4-Gao HTS	Avidin counter	RGS8-Gao confirm	RGS7-Gao single	RGS16-Gao conf	RGS4-Gao confirm	RGS19-Gao single
O=C(CN1C(=O)COc2ccccc21)N(Cc1ccc2c(c1)OCO2)CC1CCCO1 (stereo unspecified)	i	i	i	i	nt	nt	nt	nt	nt	nt	nt	nt
O=C(NCC1(c2ccccc2)CCCC1)C(=O)N1CCOCC1	i	i	21.4	i	i	83.4	i	i	i	i	i	i
COc1cc(CN2CCC(C(=O)N3CCN(c4ccccc4F)CC3)CC2)cc(OC)c1OC	i	i	i	i	nt	nt	nt	nt	nt	nt	nt	nt
CC(=O)NNc1cc(N2CCOCC2)nc(N2CCOCC2)n1	?	i	i	i	i	nt	nt	nt	nt	nt	nt	nt
CC1CCCC(C)N1C(=O)c1cccc2c1-c1ccccc1/C2=N/O (stereo unspecified)	166[activator]	i	i	i	i	110	i	i	i	i	i	i
COc1ccc(C(=O)Nc2ccccc2C(=O)N/N=C/c2ccco2)cc1	i	i	i	i	i	nt	nt	nt	nt	nt	nt	nt
CC(=O)NC(C)c1ccc(Cl)c(Cl)c1 (stereo unspecified)	i	i	i	156[activator]	nt	139	nt	nt	nt	nt	nt	nt
CC(=O)N(C)c1nc(N)n(-c2ccccc2)n1	i	i	i	i	i	nt	nt	nt	nt	nt	nt	nt
CCOC(=O)/C(=N\Nc1ccccc1)S(=O)(=O)c1ccccc1	nt	nt	nt	nt	nt	nt	i	i	i	i	i	i
CCN=c1scc(C)n1/N=C/c1ccc(O)c(O)c1O	i	i	i	59	nt	80	i	67	64	64	i	47
C#CCn1c(=NC(=O)c2cc(-c3cccs3)nc3ccccc23)sc2cc(S(N)(=O)=O)ccc21	34	i	i	47	i	80	i	i	i	i	i	i
CC1CC2=C(C(=O)O1)C(C)Nc1ccccc1N2 (stereo unspecified)	i	i	22	i	i	86	i	i	i	i	i	i
Cc1ccc(-n2c3c(c(=O)[nH]c2=O)C(NS(=O)(=O)c2ccc(C)cc2)(C(F)(F)F)C(=O)N3)cc1 (stereo unspecified)	i	i	i	i	nt	nt	nt	nt	nt	nt	nt	nt
O=C(CCC(=O)N(CC(=O)NC1CCCC1)Cc1cccs1)Nc1nccs1	i	i	i	i	i	nt	nt	nt	nt	nt	nt	nt
O=S(=O)(N/N=C/c1ccc(F)cc1)c1ccccc1	i	i	i	i	i	nt	nt	nt	nt	nt	nt	nt

Assay outcomes from PubChem.
